The source of these data is ChEMBL document CHEMBL1132976, “Biarylcarbamoylindolines are novel and selective 5-HT(2C) receptor inverse agonists: identification of 5-methyl-1-[[2-[(2-methyl-3-pyridyl)oxy]- 5-pyridyl]carbamoyl]-6-trifluoromethylindoline (SB-243213) as a potential antidepressant/anxiolytic agent” (J Med Chem, 2000).

As usually defined, the Ki is the equilibrium dissociation constant of an inhibitor or competing ligand from its target. High values mean weaker binding, low ones tighter binding. As usually defined, the IC50 is the concentration needed to halve the response being measured. Low readings indicate higher potency, high ones lower potency. The term Inhibition denotes the drop in the measured response relative to a control, in per cent. Read a low Inhibition as little suppression.

Test [1] concerns the target T1, 5-hydroxytryptamine receptor 2B (Homo sapiens, UniProt P41595). Description: Displacement of [3H]5-HT from human 5-hydroxytryptamine 2B receptor expressed in HEK293 cells; compound is insoluble. It is filed as cell-based. An outline of the steps: (§1)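 Competition binding at human cloned receptors expressed in HEK 293 cells. Radioligands: [3H]ketanserin for 5-HT2A, [3H]5-HT for 5-HT2B, [3H]mesulergine for 5-HT2C. Values are pKi, given as the mean of at least two determinations, each within 0.2 log unit of the mean.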
In general terms: In a radioligand displacement assay an active substance lowers the binding of a labelled ligand.

Test [2] addresses T2, 5-hydroxytryptamine receptor 2C (Homo sapiens) (UniProt P28335).
T2 sequence (whole entry): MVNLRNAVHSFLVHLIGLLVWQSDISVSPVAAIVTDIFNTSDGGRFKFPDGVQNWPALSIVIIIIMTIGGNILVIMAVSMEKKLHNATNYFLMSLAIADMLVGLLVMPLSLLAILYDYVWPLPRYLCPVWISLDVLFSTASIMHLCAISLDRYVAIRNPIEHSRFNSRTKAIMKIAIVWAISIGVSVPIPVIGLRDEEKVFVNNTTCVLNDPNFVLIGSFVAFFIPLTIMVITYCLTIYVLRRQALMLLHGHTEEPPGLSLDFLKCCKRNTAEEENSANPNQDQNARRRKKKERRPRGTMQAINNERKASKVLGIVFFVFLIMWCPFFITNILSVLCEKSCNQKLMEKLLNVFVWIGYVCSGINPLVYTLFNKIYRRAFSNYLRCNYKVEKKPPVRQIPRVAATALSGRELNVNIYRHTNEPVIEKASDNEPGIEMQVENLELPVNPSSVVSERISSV
Description: Displacement of [3H]mesulergine from human 5-hydroxytryptamine 2C receptor expressed in HEK293 cells; compound insoluble. It is filed as cell-based. The method, boiled down: as §1

Test [3] has as its target T3, 5-hydroxytryptamine receptor 2A (Homo sapiens, UniProt P28223). The test can be described thus: Displacement of [3H]ketanserin from human 5-hydroxytryptamine 2A receptor expressed in HEK293 cells; compound is insoluble. It is filed as cell-based. The method, boiled down:
as §1

Test [4] concerns the target T4, 5-hydroxytryptamine receptor 2C (Homo sapiens, UniProt P28335).
T4 sequence (P28335 whole entry): T2 sequence (whole entry)
The test can be described thus: Binding affinity towards human cloned 5-hydroxytryptamine receptor 2C in HEK293 cells, using [3H]mesulergine as radioligand. It is filed as cell-based. The method, boiled down: as §1

The subject of test [5] is Rattus norvegicus. The test can be described thus: Dose required to reverse mCPP induced hypolocomotion in rat after oral administration. It is filed as functional. The note with it: read-out: ID50 (the source's name). The method, boiled down:
(§2)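 Rat hypolocomotion model. The test compound was given orally, and mCPP was given at 7 mg/kg ip 30 min before the test. ID50 (mg/kg po) is the dose that reverses mCPP-induced hypolocomotion by 50%.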

The target in test [6] is T5, Cytochrome P450 1A2 (Homo sapiens, UniProt P05177).
T5 sequence (P05177 whole entry): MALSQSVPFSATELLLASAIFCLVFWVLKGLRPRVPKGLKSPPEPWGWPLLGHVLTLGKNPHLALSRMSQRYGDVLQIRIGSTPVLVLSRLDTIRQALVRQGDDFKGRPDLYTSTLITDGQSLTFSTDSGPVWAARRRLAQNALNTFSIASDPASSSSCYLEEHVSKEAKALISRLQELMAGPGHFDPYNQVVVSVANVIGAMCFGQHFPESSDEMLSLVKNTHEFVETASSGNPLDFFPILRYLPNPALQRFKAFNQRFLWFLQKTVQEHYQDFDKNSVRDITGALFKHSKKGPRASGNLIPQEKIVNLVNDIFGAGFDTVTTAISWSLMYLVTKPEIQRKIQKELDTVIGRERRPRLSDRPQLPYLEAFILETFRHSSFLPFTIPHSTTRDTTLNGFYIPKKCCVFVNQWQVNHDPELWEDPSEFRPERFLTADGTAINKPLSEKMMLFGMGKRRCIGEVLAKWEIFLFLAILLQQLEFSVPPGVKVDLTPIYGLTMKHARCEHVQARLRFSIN
The test can be described thus: Inhibition of heterologously expressed human cytochrome P450 1A2. In kind it is ADME. The method, boiled down: (§3)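 Heterologously expressed human CYP1A2 in an isoform-selective assay. Substrate: caffeine N3-demethylation at 500 µM, at the substrate Km.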

Test [7] concerns the target T6, Serotonin 2 receptors; 5-HT2a & 5-HT2c (Homo sapiens) (UniProt P28223+P28335). The test can be described thus: Selectivity index for binding affinities for 5-HT2C and 5-HT2A receptors. In kind it is protein assay.
The target of test [8] is T7, Serotonin receptor (2b and 2c) (Homo sapiens) (UniProt P41595+P28335). The test can be described thus: Selectivity index for binding affinities for 5-HT2C and 5-HT2B receptors. In kind it is protein assay.
In test [9] the target is T1, 5-hydroxytryptamine receptor 2B. Description: Binding affinities towards human cloned 5-hydroxytryptamine 2B receptor in HEK293 cells using [3H]5-HT as radioligand. In kind it is cell-based. The method, boiled down: as §1
The target in test [10] is T3, 5-hydroxytryptamine receptor 2A. Description: Binding affinity towards human cloned 5-hydroxytryptamine receptor 2A in HEK293 cells, using [3H]ketanserin as radioligand. It is filed as cell-based. An outline of the steps: as §1
Test [11] deals with T7, Serotonin receptor (2b and 2c) (Homo sapiens). The test can be described thus: Selectivity index determined from the binding affinities of 5-HT2C and 5-HT2B. In kind it is protein assay.
Test [12] addresses T6, Serotonin 2 receptors; 5-HT2a & 5-HT2c (Homo sapiens). Description: Selectivity index determined from binding affinities of 5-HT2C and 5-HT2A. It is filed as protein assay.
In test [13] the target is T5, Cytochrome P450 1A2. The test can be described thus: Inhibition of heterologously expressed human cytochrome P450 1A2. In kind it is ADME. The method, boiled down: as §3
For a further test, the target named is Cytochrome P450 2C19 (Homo sapiens, UniProt P33261). Description: Inhibition of heterologously expressed human cytochrome P450 2C19. It is filed as ADME.
Chain of Cytochrome P450 2C19 (P33261 whole entry): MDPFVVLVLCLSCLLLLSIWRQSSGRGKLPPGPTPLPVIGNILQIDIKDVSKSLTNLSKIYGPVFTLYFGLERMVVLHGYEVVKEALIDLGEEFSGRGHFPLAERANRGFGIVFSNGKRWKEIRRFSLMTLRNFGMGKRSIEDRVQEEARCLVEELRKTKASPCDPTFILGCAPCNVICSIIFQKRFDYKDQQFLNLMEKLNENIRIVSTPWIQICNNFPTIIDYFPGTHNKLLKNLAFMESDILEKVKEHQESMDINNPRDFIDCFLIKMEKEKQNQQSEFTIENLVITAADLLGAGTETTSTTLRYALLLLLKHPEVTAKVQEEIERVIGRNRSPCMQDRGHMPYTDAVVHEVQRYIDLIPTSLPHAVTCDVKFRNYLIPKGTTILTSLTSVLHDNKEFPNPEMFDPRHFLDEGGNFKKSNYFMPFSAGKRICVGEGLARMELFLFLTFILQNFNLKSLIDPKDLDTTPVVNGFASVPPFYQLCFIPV
In test [14] the test system is Rattus norvegicus. Description: Dose required to reverse mCPP induced hypolocomotion in rats after oral administration. In kind it is functional. An outline of the steps: as §2
For test [15], the target named is T1, 5-hydroxytryptamine receptor 2B. The test can be described thus: Displacement of [3H]5-HT from human 5-hydroxytryptamine 2B receptor expressed in HEK293 cells. In kind it is cell-based. The method, boiled down: as §1
The target of a further test is Cytochrome P450 3A4 (Homo sapiens, UniProt P08684). Description: Inhibition of heterologously expressed human cytochrome P450 3A4. In kind it is ADME.
Chain of Cytochrome P450 3A4 (P08684 whole entry): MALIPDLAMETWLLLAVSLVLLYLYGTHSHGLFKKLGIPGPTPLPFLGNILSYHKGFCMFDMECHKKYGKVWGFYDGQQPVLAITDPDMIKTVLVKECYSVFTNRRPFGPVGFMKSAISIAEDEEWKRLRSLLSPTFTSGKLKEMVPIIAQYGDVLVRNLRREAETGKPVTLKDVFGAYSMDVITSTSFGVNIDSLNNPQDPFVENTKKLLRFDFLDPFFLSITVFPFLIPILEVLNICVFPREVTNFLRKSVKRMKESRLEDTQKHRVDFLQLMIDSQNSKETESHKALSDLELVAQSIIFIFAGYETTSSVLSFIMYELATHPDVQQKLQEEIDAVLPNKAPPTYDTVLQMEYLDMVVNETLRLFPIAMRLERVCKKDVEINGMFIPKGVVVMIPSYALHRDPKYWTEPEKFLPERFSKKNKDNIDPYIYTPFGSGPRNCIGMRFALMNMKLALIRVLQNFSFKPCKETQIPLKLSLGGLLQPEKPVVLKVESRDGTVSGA
The target of another test is Cytochrome P450 2C9 (Homo sapiens, UniProt P11712). The test can be described thus: Inhibition of heterologously expressed human cytochrome P450 2C9. It is filed as ADME.
Chain of Cytochrome P450 2C9 (P11712 whole entry): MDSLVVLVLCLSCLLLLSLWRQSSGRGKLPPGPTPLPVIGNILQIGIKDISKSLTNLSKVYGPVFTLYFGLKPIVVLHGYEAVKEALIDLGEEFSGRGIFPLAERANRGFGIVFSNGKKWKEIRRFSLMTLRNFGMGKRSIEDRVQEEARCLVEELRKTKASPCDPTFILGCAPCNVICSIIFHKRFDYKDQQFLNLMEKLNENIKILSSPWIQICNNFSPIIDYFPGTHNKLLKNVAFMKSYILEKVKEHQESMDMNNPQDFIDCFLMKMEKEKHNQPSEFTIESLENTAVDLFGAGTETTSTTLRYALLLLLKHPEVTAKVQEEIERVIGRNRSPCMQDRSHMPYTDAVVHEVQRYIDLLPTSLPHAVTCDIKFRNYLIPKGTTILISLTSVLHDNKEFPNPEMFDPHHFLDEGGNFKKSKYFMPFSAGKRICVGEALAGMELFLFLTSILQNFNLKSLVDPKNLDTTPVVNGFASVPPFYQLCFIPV
The target of the next test is Cytochrome P450 2D6 (Homo sapiens, UniProt P10635). Description: Inhibition of heterologously expressed human cytochrome P450 2D6. It is filed as ADME.
Chain of Cytochrome P450 2D6 (P10635 whole entry): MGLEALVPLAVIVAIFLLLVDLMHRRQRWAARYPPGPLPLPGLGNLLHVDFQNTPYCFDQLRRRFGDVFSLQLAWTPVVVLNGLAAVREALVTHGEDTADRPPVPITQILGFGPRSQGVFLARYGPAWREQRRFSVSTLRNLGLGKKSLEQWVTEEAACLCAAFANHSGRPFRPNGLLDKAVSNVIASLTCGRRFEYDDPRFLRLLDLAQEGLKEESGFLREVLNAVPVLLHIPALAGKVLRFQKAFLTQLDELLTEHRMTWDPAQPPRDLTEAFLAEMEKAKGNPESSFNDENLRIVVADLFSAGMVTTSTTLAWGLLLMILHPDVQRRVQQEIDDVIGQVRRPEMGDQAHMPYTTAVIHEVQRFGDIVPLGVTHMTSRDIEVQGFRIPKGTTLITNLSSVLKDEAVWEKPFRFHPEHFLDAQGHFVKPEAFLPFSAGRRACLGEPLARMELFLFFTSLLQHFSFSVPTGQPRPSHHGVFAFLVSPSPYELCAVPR
Test [16] relates to Rattus norvegicus. The test can be described thus: Dose required to reverse mCPP induced hypolocomotion in rats after oral administration; IA=inactive. It is filed as functional, organism-based. An outline of the steps: as §2
Test [17] has as its system Rattus norvegicus. Description: Dose required to reverse mCPP induced hypolocomotion in rats after oral administration; NA=inactive. In kind it is functional, organism-based. An outline of the steps: as §2

SMILES strings stand for the structures. Active and inactive are the calls of the source. The calls are words filed in the database; no cut-off is given here.

T6 sequence (P28223 whole entry, looked up, one chain of several): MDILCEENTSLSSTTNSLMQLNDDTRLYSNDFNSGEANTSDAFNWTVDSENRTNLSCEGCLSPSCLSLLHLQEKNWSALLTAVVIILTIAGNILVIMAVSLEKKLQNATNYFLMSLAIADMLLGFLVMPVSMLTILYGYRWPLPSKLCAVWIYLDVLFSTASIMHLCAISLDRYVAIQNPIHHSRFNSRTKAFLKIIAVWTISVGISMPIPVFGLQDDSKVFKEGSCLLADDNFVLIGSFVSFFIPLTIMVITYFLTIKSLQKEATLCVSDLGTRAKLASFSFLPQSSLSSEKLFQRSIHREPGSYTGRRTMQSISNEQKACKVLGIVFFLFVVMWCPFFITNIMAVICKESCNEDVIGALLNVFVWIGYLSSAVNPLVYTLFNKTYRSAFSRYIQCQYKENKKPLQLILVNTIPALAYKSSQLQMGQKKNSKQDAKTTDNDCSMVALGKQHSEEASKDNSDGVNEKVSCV
T3 sequence (P28223 whole entry): as the sequence (P28223 whole entry, looked up, one chain of several) above
T1 sequence (P41595 whole entry): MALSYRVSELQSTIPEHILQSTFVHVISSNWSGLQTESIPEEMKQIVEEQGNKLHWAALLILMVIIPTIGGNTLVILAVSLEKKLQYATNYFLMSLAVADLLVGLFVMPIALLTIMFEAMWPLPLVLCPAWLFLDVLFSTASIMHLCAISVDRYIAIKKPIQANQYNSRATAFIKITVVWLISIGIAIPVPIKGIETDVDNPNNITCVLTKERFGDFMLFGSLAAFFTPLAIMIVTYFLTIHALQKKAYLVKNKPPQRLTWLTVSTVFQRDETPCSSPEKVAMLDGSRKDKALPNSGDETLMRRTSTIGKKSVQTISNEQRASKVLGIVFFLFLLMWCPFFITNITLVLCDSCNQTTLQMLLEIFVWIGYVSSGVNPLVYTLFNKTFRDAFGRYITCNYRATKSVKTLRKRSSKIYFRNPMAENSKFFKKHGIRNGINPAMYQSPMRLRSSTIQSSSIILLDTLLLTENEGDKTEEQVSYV

As for `COc1cc2c(cc1C(F)(F)F)N(C(=O)Nc1ccc(-c3ccccc3)nc1)CC2`, the “Log Ki” value in test [1], in test [2] and in [3] was “Insoluble” each time.
Take `COc1cc2c(cc1C(F)(F)F)N(C(=O)Nc1ccc(Oc3cccnc3C)nc1)CC2`: the Ki in [4] is 0.631 nM; in [9], 50.1 nM; in test [10], 794 nM. Further, the ED50 in the test with Rattus norvegicus [5] worked out at 2.8 mg/kg. The IC50 on Cytochrome P450 1A2 [6] was > 100000 nM. Besides, the Selectivity in [7] was 1300; in test [8] it was 80.
As for `COc1cc2c(cc1C(F)(F)F)N(C(=O)Nc1cccc(-c3cccnc3C)c1)CC2`, the figures for the Selectivity in test [11] and in test [12] were 3 and 100, respectively. The Ki in test [4] was 5.01 nM; in [9], 15.8 nM; in test [10], 501 nM. The ED50 with Rattus norvegicus [5] is > 10 mg/kg. The molecule also yielded an Inhibition on Cytochrome P450 1A2 [13] of 2%.
For the molecule `Cc1cc2c(cc1Cl)N(C(=O)Nc1ccc(Oc3cccnc3C)nc1)CC2` [SB-242084], the IC50 at Cytochrome P450 2C19 is > 100000 nM. Besides, the Selectivity stood at 160 in [7] and 100 in test [8].
As for `COc1cc2c(cc1C(F)(F)F)N(C(=O)Nc1cncc(-c3cnccc3C)c1)CC2`, the figures for the Selectivity in test [11] and in test [12] were 15 and 250, respectively. Besides, the figures for the Ki in test [4], in test [15] and in test [10] were 0.398 nM, 6.31 nM and 100 nM, respectively. This molecule also had an ED50 with Rattus norvegicus [14] of 5 mg/kg. Also, at Cytochrome P450 1A2 [6], the 50% inhibitory concentration (IC50) is 200 nM.
Take `Cc1cc2c(cc1C(F)(F)F)N(C(=O)Nc1ccc(Oc3cccnc3C)nc1)CC2` [SB-243213]: the IC50 against Cytochrome P450 2C19 was > 100000 nM; against Cytochrome P450 3A4 it was > 100000 nM; on Cytochrome P450 1A2 [13], > 100000 nM; against Cytochrome P450 2C9, 23000 nM; against Cytochrome P450 2D6 it was > 100000 nM. Further, the Selectivity amounted to 100 in [11] and 160 in test [12]. For the same molecule, the Ki in [4] was 1 nM; in test [9], 100 nM; in test [10], 158 nM. Moreover, the ED50 with Rattus norvegicus [5] was determined as 0.7 mg/kg.
On to `COc1cc2c(cc1C(F)(F)F)N(C(=O)Nc1cncc(-c3ccncc3)c1)CC2`, for which the results for the Selectivity in test [11] and in test [12] were 16 and 100, respectively. The Ki in [4] is 0.631 nM; in [15], 10 nM; in test [10], 63.1 nM. Also, half-maximal inhibition on Cytochrome P450 1A2 [6] (IC50) required 50000 nM.
For `COc1cc2c(cc1C(F)(F)F)N(C(=O)Nc1cc(F)cc(-c3cccnc3)c1)CC2`, the IC50 against Cytochrome P450 2C19 is > 100000 nM; on Cytochrome P450 3A4 it was 9000 nM; at Cytochrome P450 2C9 it was 82000 nM; at Cytochrome P450 2D6, 21000 nM; on Cytochrome P450 1A2 [6] it was 28000 nM. The Selectivity in test [11] stood at 10; in test [12], 130. The Ki in [4] is 1 nM; in test [9], 10 nM; in test [10], 126 nM. Further, the ED50 with Rattus norvegicus [5] was found to be 0.7 mg/kg.
On to `COc1cc2c(cc1C(F)(F)F)N(C(=O)Nc1cncc(-c3ccccc3)c1)CC2`, for which the Selectivity in test [11] came out at 5; in test [12], 320. The Ki in test [4] is 5.01 nM; in test [15], 25.1 nM; in test [10] it was 1580 nM. The ED50 in the test with Rattus norvegicus [5] is > 20 mg/kg. For the same molecule, at Cytochrome P450 1A2 [6], 2600 nM corresponded to half-maximal inhibition (IC50).
Consider `COc1cc2c(cc1C(F)(F)F)N(C(=O)Nc1ccc(C(C)(C)C)c(-c3cccnc3)c1)CC2`, for which the Selectivity is 13 in [11] and 320 in test [12]. The Ki in test [4] is 3.16 nM; in [9], 39.8 nM; in test [10], 1000 nM. Further, the ED50 entry in the test with Rattus norvegicus [16] is “inactive”.
For the molecule `COc1cc2c(cc1C(F)(F)F)N(C(=O)Nc1cncc(-c3cccnc3)c1)CC2`, the figures for the Selectivity in [11] and in [12] were 12 and 80, respectively. For the same molecule, the Ki is 0.794 nM in [4], 10 nM in test [15] and 63.1 nM in test [10]. This molecule also gave an Inhibition on Cytochrome P450 1A2 [6] of 77%.
Consider `COc1cc2c(cc1C(F)(F)F)N(C(=O)Nc1ccc(-c3cccnc3)nc1)CC2`, for which the figures for the Selectivity in test [11] and in test [12] were 2 and > 2000, respectively. In addition, the Ki in test [4] was 5.01 nM; in test [15] it was 10 nM; in [10], > 10000 nM. In addition, the ED50 entry in the test on Rattus norvegicus [17] is “inactive”. On Cytochrome P450 1A2 [6], this molecule returned an IC50 of 7000 nM.
